# Measured values reported in ChEMBL document CHEMBL4402562, “Discovery of Novel Peptidomimetic Boronate ClpP Inhibitors with Noncanonical Enzyme Mechanism as Potent Virulence Blockers in Vitro and in Vivo” (J Med Chem, 2020).
# Calls of active or inactive are those of the source. The rule behind the calls is not given here.
# How the values were obtained:
# [1] = molecular target: T1, ATP-dependent Clp protease proteolytic subunit (Staphylococcus aureus (strain NCTC 8325)) (UniProt Q2G036); test: Potency index, ratio of IC50 for BTZ to IC50 for test compound for inhibition of ClpP in methicillin-resistant Staphylococcus aureus ATCC 33591 assessed as reduction in bacteria-induced hemolysis of sheep erythrocytes by measuring hemoglobin release incubated for 15 mins
# T1 sequence (whole entry): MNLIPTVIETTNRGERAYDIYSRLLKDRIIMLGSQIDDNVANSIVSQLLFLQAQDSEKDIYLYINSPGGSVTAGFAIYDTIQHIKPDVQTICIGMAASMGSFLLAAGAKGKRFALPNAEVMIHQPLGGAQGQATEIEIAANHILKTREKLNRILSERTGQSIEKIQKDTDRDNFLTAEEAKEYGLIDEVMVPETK
# Staphylococcus aureus [2] = test: (§1) Antivirulence activity against methicillin-resistant Staphylococcus aureus ATCC 33591 infected in BALB/c mouse model of skin abscess assessed as preservation of skin integrity at 1.5 to 3 mg/kg injected into shaved area of skin once daily for 4 days measured after 12 hrs post last dose by hematoxylin and eosin staining based optical microscopy; type: functional, organism-based
# Outline: (§2)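 Same MRSA ATCC 33591 skin-abscess model in female BALB/c mice (n=5/group), 40 µL compound at 1.5 or 3 mg/kg injected into the infected shaved skin once daily for 4 days. On day 4 infected skin and heart, liver, spleen, lung, kidney fixed in 4% paraformaldehyde, embedded, sectioned, H&E stained and examined by microscopy; PBS-treated uninfected and vehicle controls.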
# Staphylococcus aureus [3] = test: Growth inhibition of methicillin-resistant Staphylococcus aureus ATCC 33591 incubated for 18 hrs by broth microdilution method; type: functional; conditions: ATCC 33591, 18 h
# Outline: (§3)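 MRSA ATCC 33591 at ~5×10⁵ CFU/mL in MHB with graded compound concentrations vs DMSO; OD600 growth curves over 18 h; three experiments, triplicate wells. MIC by CLSI broth microdilution in CAMHB, 0.5-256 µg/mL, 18 h at 37 °C, lowest concentration with no visible growth.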
# Staphylococcus aureus [4] = test: Inhibition of virulence-related genes expression in methicillin-resistant Staphylococcus aureus ATCC 33591 assessed as reduction in lukS expression at 4 to 16 uM by qPCR analysis relative to control; type: functional, organism-based
# Outline: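 Total RNA from 2×10⁸ CFU treated MRSA by liquid-nitrogen freeze-thaw and TRIzol; qPCR relative to gyrB endogenous control; three experiments, triplicate wells.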
# [5] = Toxicity in BALB/c mouse model of skin abscess infected with methicillin-resistant Staphylococcus aureus ATCC 33591 assessed as effect on LDH levels at 1.5 to 3 mg/kg injected into shaved area of skin once daily for 4 days; type: organism-based; conditions: in vivo, other, 96 h
# Outline: (§4)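 Infected BALB/c mice (n=5/group) dosed 1.5 or 3 mg/kg into the infected skin once daily for 4 days; blood collected on day 4 and day 14, centrifuged 3,500 rpm 15 min, serum biochemistry analysed.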
# [6] = Toxicity in BALB/c mouse model of skin abscess infected with methicillin-resistant Staphylococcus aureus ATCC 33591 assessed as effect on blood urea nitrogen levels at 1.5 to 3 mg/kg injected into shaved area of skin once daily for 4 days; type: organism-based; conditions: in vivo, other, 96 h; outline: as §4
# [7] = Inhibition of human ClpP (57 to 277 residues) expressed in Escherichia coli […] pre-incubated for 10 mins before Ac-WLA-AMC addition and measured after 1 hr by fluorescence based assay relative to control
# Outline: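 hClpP (3.5 μM monomer) in 25 mM Tris-HCl pH 8.0, 100 mM KCl. Preincubated 10 min at RT with inhibitor, two-fold dilutions over 8 steps from 100 μM. Then 100 μM Ac-WLA-AMC, 380/440 nm for 1 h at 37 °C, slopes normalized to DMSO. Thrice, triplicate wells.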
# [8] = Toxicity in BALB/c mouse model of skin abscess infected with methicillin-resistant Staphylococcus aureus ATCC 33591 assessed as induction of adverse effects at 1.5 to 3 mg/kg injected into shaved area of skin once daily for 4 days measured every day; type: organism-based; conditions: in vivo, other, 96 h
# Outline: (§5)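 Female BALB/c mice, 6-8 weeks, n=5 per group, backs shaved and depilated 1 day before; 50 µL subcutaneous 1.7 × 10⁹ CFU/mL MRSA ATCC 33591. From 6 h post-infection, 40 µL vehicle, vancomycin 3 mg/kg, or compound 1.5 or 3 mg/kg injected at infection site once daily for 4 days; weight recorded daily. Skin homogenised in saline 12 h after last dose, plated on LB agar 37 °C ≥16 h; log10 CFU/abscess; t-test.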
# [9] = molecular target: T1, ATP-dependent Clp protease proteolytic subunit (Staphylococcus aureus (strain NCTC 8325)); test: Inhibition of N-terminal His6-sumo-tagged full length Staphylococcus aureus ClpP expressed in Escherichia coli […] assessed as enzyme activity recovery level at 20-fold molar excess pre-incubated for 10 mins before Suc-LY-AMC addition and measured after 1 hr followed by dialysis up to 72 hrs by fluorescence based assay relative to control; design: scale not given: the % may be the effect or the level left
# Outline: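 ClpP (1 μM, 100 mM Hepes pH 7.0, 100 mM NaCl) incubated 1 h at RT with 20-fold molar excess inhibitor or DMSO. Dialyzed at 4 °C, buffer changed after 6 h and then every 24 h. Aliquots assayed for peptidase activity with Suc-LY-AMC. Thrice, single sample.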
# [10] = Inhibition of AlgW (unknown origin) up to 100 uM pre-incubated for 10 mins before Abz-T-V-A-W-pNA addition and measured after 1 hr by fluorescence based assay
# Staphylococcus aureus [11] = test: as §1, with “reduction in heart histopathological changes” for “preservation of skin integrity”; type: functional, organism-based; outline: as §2
# [12] = Toxicity in BALB/c mouse model of skin abscess infected with methicillin-resistant Staphylococcus aureus ATCC 33591 assessed as increase in AST levels at 1.5 to 3 mg/kg injected into shaved area of skin once daily for 4 days; type: organism-based; conditions: in vivo, other, 96 h; outline: as §4
# Staphylococcus aureus [13] = test: Growth inhibition of methicillin-resistant Staphylococcus aureus ATCC 33591 up to 64 uM incubated for 18 hrs by broth microdilution method; type: functional, organism-based; outline: as §3
# [14] = molecular target: T2, ATP-dependent Clp protease proteolytic subunit (Staphylococcus aureus (strain NCTC 8325), UniProt Q2G036); test: Inhibition of ClpP in methicillin-resistant Staphylococcus aureus ATCC 33591 assessed as reduction in bacteria-induced hemolysis of sheep erythrocytes by measuring hemoglobin release incubated for 15 mins
# T2 sequence (Q2G036 whole entry): T1 sequence (whole entry)
# Staphylococcus aureus [15] = test: as §1, with “reduction in liver histopathological changes” for “preservation of skin integrity”; type: functional, organism-based; outline: as §2
# Staphylococcus aureus [16] = test: as §1, with “reduction in severe alveolar destruction” for “preservation of skin integrity”; type: functional, organism-based; outline: as §2
# [17] = molecular target: T1, ATP-dependent Clp protease proteolytic subunit (Staphylococcus aureus (strain NCTC 8325)); test: Inhibition of ClpP in wild type Staphylococcus aureus NCTC8325 assessed as reduction in bacteria-induced hemolysis of sheep erythrocytes by measuring hemoglobin release incubated for 15 mins
# Outline: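 S. aureus strains grown overnight in MHB, diluted to OD600 0.05, then grown at 37 °C to OD600 ~0.6. Serially diluted inhibitor or DMSO added for 8 h more growth. Supernatant mixed 1:1 with 5% sheep erythrocytes, spun 1,500 rpm for 15 min, hemoglobin read at 545 nm. EC50 by nonlinear fit; thrice, triplicate tubes.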
# [18] = Toxicity in BALB/c mouse model of skin abscess infected with methicillin-resistant Staphylococcus aureus ATCC 33591 assessed as effect on body weight at 1.5 to 3 mg/kg injected into shaved area of skin once daily for 4 days measured every day; type: organism-based; conditions: in vivo, other, 96 h; outline: as §5
smiles,measurement,setting,value
CC(C)C[C@H](NC(=O)[C@H](Cc1c[nH]c2ccccc12)NC(=O)c1cc(Cl)ccc1Cl)B(O)O,Ratio IC50,[1],30
same,Activity,Staphylococcus aureus [2],Active
same,MIC,Staphylococcus aureus [3],64 to 128 µg/mL
same,inhibition,Staphylococcus aureus [4],Active
same,Activity,[5],Non-Toxic
same,Activity,[6],Non-Toxic
same,IC50,[7],3000 to 25000 nM
same,Activity,[8],Non-Toxic
same,Activity,[9],100%
same,inhibition,[10],inactive
same,Activity,Staphylococcus aureus [11],Active
same,Activity,[12],Toxic
same,growth inhibition (GI),Staphylococcus aureus [13],inactive
same,EC50,[14],1400 nM
same,Activity,Staphylococcus aureus [15],Active
same,Activity,Staphylococcus aureus [16],Active
same,inhibition,[17],Dose-dependent effect
same,Activity,[18],Non-Toxic
